Key:
Assay type in all cases: functional, Mesocricetus auratus
Syrian golden hamster [1] = assay: Protective activity against histamine-induced increase in macromolecular permeability in po dosed golden hamster cheek pouch administered 30 mins before induction of anesthesia
Method in brief: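 Oral gavage to male hamsters 30 min before anesthesia induction. Permeability increase was induced by topical histamine on the cheek pouch and read as leakage sites per unit area (leaks/cm²) by intravital microscopy.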

Syrian golden hamster [2] = assay: Protective activity against ischemia/reperfusion-induced increase in macromolecular permeability in iv dosed golden hamster cheek pouch administered 10 mins before onset of reperfusion
Method in brief: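 Male hamster cheek pouch under intravital microscopy; compound given intravenously 10 min before reperfusion onset. Total ischemia of 30 min was produced by a soft rubber tourniquet, pressurized by syringe until flow stopped. Leakage sites (leaks/cm²) were counted 10 min after reperfusion onset and converted to percentage protection against untreated controls.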

Syrian golden hamster [3] = assay: Protective activity against ischemia/reperfusion-induced increase in macromolecular permeability in po dosed golden hamster cheek pouch administered 30 mins before induction of anesthesia
Method in brief: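 Male hamsters, dosed by gavage 30 min before anesthesia induction. The cheek pouch was made totally ischemic for 30 min with a syringe-inflated rubber tourniquet until blood flow ceased. Macromolecular leakage sites per cm² were counted by intravital microscopy 10 min after reperfusion onset and expressed as percentage protection relative to controls.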

Syrian golden hamster [4] = assay: Protective activity against ischemia/reperfusion-induced increase in macromolecular permeability in po dosed golden hamster cheek pouch administered for 10 days
Syrian golden hamster [5] = assay: Protective activity against histamine-induced increase in macromolecular permeability in po dosed golden hamster cheek pouch administered for 10 days

Row | SMILES | Activity (Syrian golden hamster [1]) [%] | Activity (Syrian golden hamster [2]) [%] | Activity (Syrian golden hamster [3]) [%] | Activity (Syrian golden hamster [4]) [%] | Activity (Syrian golden hamster [5]) [%]
1 | CNO | 11 | 33 | 23 |  | 
2 | COc1cc(/C=[N+](\[O-])C(C)(C)C)ccc1OCc1ccccc1 | 32 | 36 | 68 |  | 
3 | Cc1ccc(/C=[N+](\[O-])C(C)(C)C)cc1 |  | 55 | 14 |  | 
4 | C/[N+]([O-])=C/c1cccc(Oc2ccccc2)c1 | 13 | 61 | 46 |  | 
5 | Cc1ccc(/C=[N+](/C)[O-])cc1 |  | 21 | 24 |  | 
6 | CC(C)(C)/[N+]([O-])=C/c1ccc(Cl)cc1 |  | 53 | 63 |  | 
7 | CC(C)(C)/[N+]([O-])=C/c1cccc(Oc2ccccc2)c1 |  | 18 | 12 |  | 
8 | C/[N+]([O-])=C/c1ccc(Cl)cc1 | 29 | 27 | 31 |  | 
9 | C/[N+]([O-])=C/c1ccco1 | 32 | 59 | 15 |  | 
10 | CC(C)(C)NO | 40 | 7 | 10 |  | 
11 | C/[N+]([O-])=C/c1ccc2c(c1)OCO2 | 42 | 50 | 3 |  | 
12 | COc1cc(/C=[N+](/C)[O-])ccc1OCc1ccccc1 | 15 | 51 | 72 |  | 
13 | CC(C)(C)/[N+]([O-])=C/c1ccc2c(c1)OCO2 |  | 38 | 65 |  | 
14 | Cc1c(C)c2c(c(C)c1O)CC[C@@](C)(CCC[C@H](C)CCC[C@H](C)CCCC(C)C)O2 [ALPHA-TOCOPHEROL] |  |  |  | 50 | 40

From ChEMBL document CHEMBL1151916, “N-tert-butyl and N-methyl nitrones derived from aromatic aldehydes inhibit macromolecular permeability increase induced by ischemia/reperfusion in hamsters” (2009)
